A short description of assay [1]: hit retest on RPL19A-GFP reporter strain – cell-based, S. cerevisiae, flow cytometry, cherry picks, mother/daughter gates, confirmation (AID 2270;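 active = GFP response below 50% of the DMSO control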). The settings on record: 3 h, at 10 µM, stronger effect = lower value, 100 = same GFP as DMSO wells. For orientation: In flow cytometry, cells or beads pass a laser one at a time.
A short description of assay [2]: yeast TOR pathway reporter LAP4-GFP change – cell-based, cherry picks, flow cytometry, mother/daughter gates, confirmation (AID 2271;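 active = GFP response above 150% of the DMSO control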;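 also: ratio of sample to DMSO plate mean so 100% equals DMSO level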). The settings on record: S. cerevisiae LAP4-GFP strain, 3 h, at 10 µM, stronger effect = higher value, 100 means same as DMSO control. The method in brief: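 System: Alexa 633-stained baker's yeast GFP-fusion strain; quantity: 0.2 OD600 cells; timing: compound exposure 3 h at 30 °C, end-over-end rotation; detection: HT flow cytometry, GFP fluorescence channel; measure: per-gate (all, mother, daughter) GFP response vs DMSO; control set: DMSO-only negative wells, rapamycin 400 ng/mL positive wells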

Assay [3] is described as follows: TOR pathway reporter MEP2-GFP, retest of hits – S. cerevisiae, flow cytometry GFP, cherry picks, confirmation (AID 2272;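 active = GFP response above 150% of the DMSO control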;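 also: ratio of well signal to plate DMSO mean so 100% equals DMSO level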). The note with it: S. cerevisiae MEP2-GFP strain, 3 h, at 10 µM, stronger effect = higher value.
A short description of assay [4]: yeast AGP1-GFP fluorescence change, single-dose – cell-based, flow cytometry, S. cerevisiae, cherry picks, confirmation (AID 2273).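 Also: median GFP channel fluorescence over the whole cell population gate.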 The settings on record: S. cerevisiae AGP1-GFP strain, 3 h, at 10 µM.
A short description of assay [5]: TOR pathway CIT2 reporter hit retest – S. cerevisiae, GFP fusion, cherry picks, mother/daughter gates, confirmation (AID 2274). The settings on record: S. cerevisiae CIT2-GFP strain, flow cytometry, 3 h, at 10 µM, stronger effect = higher value.
Where [6] appears, read: measured here: daughter cell gate.
Setting [7] is: measured here: mother cell gate.
[8] abbreviates: measured here: daughter cell gate response.
Where [9] appears, read: measured here: mother cell gate response.

Calls of active or inactive are those of the source.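 The calls were made as follows, unless noted: active = GFP response above 150% of the DMSO level; inconclusive = fewer than 70 events counted for a yeast strain; inactive = the rest.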

For the compound `O=C(Nc1ccc(Cl)cc1Cl)c1cccc(N2C(=O)C=CC2=O)c1`, the GFP response vs DMSO was 76.5% (inactive) in assay [1], 70.3% in assay [1] (setting [6]), 65.5% in assay [1] (setting [7]) and 111% (inactive) in assay [3]. The GFP response relative to DMSO was 204% (active) in assay [2], 123% in assay [2] (setting [8]) and 179% in assay [2] (setting [9]). Further, the GFP response, % of DMSO was 99.1% (inactive) in assay [4], 96.9% (inactive) in assay [5], 105% in assay [5] (setting [6]) and 80.7% in assay [5] (setting [7]).

Take `O=C1c2ccccc2C(=O)c2c([N+](=O)[O-])ccc(O)c21`: the GFP response vs DMSO was 82.2% (inactive) in assay [1], 91.2% in assay [1] (setting [6]), 74.2% in assay [1] (setting [7]) and 110% (inactive) in assay [3]. Further, the figures for the GFP response relative to DMSO in assay [2], in assay [2] (setting [8]) and in assay [2] (setting [9]) were 122% (inactive), 114% and 124%, respectively. In addition, the GFP response, % of DMSO is 106% (inactive) in assay [4], 92.2% (inactive) in assay [5], 93.7% in assay [5] (setting [6]) and 82.8% in assay [5] (setting [7]).

Consider `CCN(Cc1ccccc1)S(=O)(=O)c1ccc(C(=O)Nc2nnc(C)o2)cc1`, for which the GFP response vs DMSO in assay [1] was 97.2% (inactive); in assay [1] (setting [6]), 98.5%; in assay [1] (setting [7]) it was 98.6%; in assay [3] it was 102% (inactive). Besides, the GFP response relative to DMSO in assay [2] is 102% (inactive); in assay [2] (setting [8]), 102%; in assay [2] (setting [9]), 107%. The GFP response, % of DMSO in assay [4] is 100% (inactive); in assay [5], 101% (inactive); in assay [5] (setting [6]) it was 102%; in assay [5] (setting [7]), 101%.

For `O=C1c2cccc3c(N4CCCCC4)ccc(c23)C(=O)N1CCO`, the GFP response vs DMSO in assay [1] is 100% (inactive); in assay [1] (setting [6]) it was 94.9%; in assay [1] (setting [7]), 94.9%; in assay [3], 105% (inactive). Also, the figures for the GFP response relative to DMSO in assay [2], in assay [2] (setting [8]) and in assay [2] (setting [9]) were 99.5% (inactive), 99.1% and 98.4%, respectively. Moreover, the GFP response, % of DMSO was 103% (inactive) in assay [4], 103% (inactive) in assay [5], 101% in assay [5] (setting [6]) and 96.8% in assay [5] (setting [7]).

Turning to `CC(C)c1nnc(-c2ccc(Cl)cc2)c(N(C)C)n1`, the GFP response vs DMSO is 98.9% (inactive) in assay [1], 99.3% in assay [1] (setting [6]), 97.8% in assay [1] (setting [7]) and 103% (inactive) in assay [3]. Further, the GFP response relative to DMSO was 98.9% (inactive) in assay [2], 96% in assay [2] (setting [8]) and 99.5% in assay [2] (setting [9]). The GFP response, % of DMSO is 106% (inactive) in assay [4], 100% (inactive) in assay [5], 101% in assay [5] (setting [6]) and 100% in assay [5] (setting [7]).

On to `CNc1nc(-c2ccccc2)cc(C(F)(F)F)c1C#N`, for which the GFP response vs DMSO is 97.4% (inactive) in assay [1], 95.3% in assay [1] (setting [6]), 92.9% in assay [1] (setting [7]) and 104% (inactive) in assay [3]. For the same compound, the GFP response relative to DMSO in assay [2] is 96.2% (inactive); in assay [2] (setting [8]) it was 95.6%; in assay [2] (setting [9]), 93.1%. The GFP response, % of DMSO was 102% (inactive) in assay [4], 102% (inactive) in assay [5], 99.7% in assay [5] (setting [6]) and 98.7% in assay [5] (setting [7]).

Turning to `O=C(/C=C/c1ccc(F)cc1)c1ccccc1Br`, the GFP response vs DMSO is 98% (inactive) in assay [1], 98.1% in assay [1] (setting [6]), 98.3% in assay [1] (setting [7]) and 103% (inactive) in assay [3]. Moreover, the GFP response relative to DMSO in assay [2] was 112% (inactive); in assay [2] (setting [8]), 112%; in assay [2] (setting [9]), 116%. The GFP response, % of DMSO was 98.1% (inactive) in assay [4], 93.4% (inactive) in assay [5], 93.7% in assay [5] (setting [6]) and 89.8% in assay [5] (setting [7]).

For `CCn1c(=O)c(C(=O)NC(C)C)c(O)c2ccccc21`, the GFP response vs DMSO is 101% (inactive) in assay [1], 98.7% in assay [1] (setting [6]), 101% in assay [1] (setting [7]) and 100% (inactive) in assay [3]. For the same compound, the GFP response relative to DMSO was 101% (inactive) in assay [2], 100% in assay [2] (setting [8]) and 101% in assay [2] (setting [9]). The GFP response, % of DMSO in assay [4] was 97.8% (inactive); in assay [5], 103% (inactive); in assay [5] (setting [6]), 99.7%; in assay [5] (setting [7]), 103%.
